Data set [1] relates to Mus musculus. The data set can be described thus: Compound was evaluated for anticonvulsant activity by maximal electroshock assay(MES) in mice after ip administration; 8-16. Format: functional. The method, boiled down:
(§1)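 Male Hilltop ICR-derived mice (19-30 g), groups of 8-10, dosed ip with compound or aqueous vehicle. After 15 min pretreatment, a transcorneal 60-Hz, 50 mA shock was given for 0.2 s. Just before the shock, each mouse was tested on a horizontal wire (10 s). Quantal data were analysed by Litchfield-Wilcoxon to give ED50 with 95% confidence limits.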
For orientation: Protection in the maximal electroshock model is a classic sign of anticonvulsant action.

Data set [2] relates to Mus musculus. The data set can be described thus: Dose of compound causing a neurological deficit in 50% of mice after ip administration; 19-38. Format: functional. The method, boiled down:
(§2)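 Traction test in male Hilltop ICR-derived mice (19-30 g, groups of 8-10) just before electroshock, 15 min after ip or 30 min after oral dosing. Mice placed on a 16-gauge, 65-cm copper wire 40 cm above the table; deficit scored as failure to stay on for 10 s. ND50 with 95% limits by Litchfield-Wilcoxon.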

Data set [3] relates to Mus musculus. In words: Protective index is defined as ND50 (i.p.) divided by MES ED50(i.p.). In kind it is functional. The method, boiled down:
(§3)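 Ratio of ND50 from the wire traction test to MES ED50, both measured by the same route (ip or oral) in the same animals. Quantal dose-response data for each were evaluated by Litchfield-Wilcoxon.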

Data set [4] has as its system Mus musculus. In words: Compound was evaluated for anticonvulsant activity by maximal electroshock assay(MES) in mice after po administration; 29-53. Format: functional. The method, boiled down: (§4)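 Male Hilltop ICR-derived mice (19-30 g), groups of 8-10, given compound or aqueous vehicle orally. The transcorneal 60-Hz shock (50 mA, 0.2 s) followed a 30 min pretreatment and a wire-hang neurological check (10 s). ED50 and 95% confidence limits were obtained from quantal data by the Litchfield-Wilcoxon method.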

For data set [5], the system named is Mus musculus. The data set can be described thus: Compound was evaluated for anticonvulsant activity by maximal electroshock assay(MES) in mice after ip administration; 12-15. In kind it is functional. The method, boiled down: as §1
The subject of data set [6] is Mus musculus. The data set can be described thus: Dose of compound causing a neurological deficit in 50% of mice after ip administration; 61-69. Format: functional. The method, boiled down:
as §2

The subject of data set [7] is Mus musculus. In words: Dose causing a neurological deficit in 50% of mice following p.o. administration. In kind it is functional. The method, boiled down:
as §2

The subject of data set [8] is Rattus norvegicus. The data set can be described thus: Compound was evaluated for anticonvulsant activity by maximal electroshock assay(MES) in rat after ip administration; 1.2-6.2. Format: functional.
The test system of data set [9] is Rattus norvegicus. In words: Dose of compound causing a neurological deficit in 50% of rat after ip administration; 35-83. Format: functional. The method, boiled down: (§5)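 Rats (Simonsen Sprague-Dawley-derived, 80-110 g, groups of 8-10) placed on a suspended 16-gauge, 65-cm copper wire just before electroshock. Deficit scored as inability to remain for 8 s. Pretreatment was 15 min ip or 30 min oral. Quantal data analysed by Litchfield-Wilcoxon to give ND50 with 95% limits.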

The subject of data set [10] is Mus musculus. The data set can be described thus: Protective index defined as ND50 (p.o.) divided by MES ED50(op). Format: functional. The method, boiled down:
as §3

Data set [11] has as its system Mus musculus. In words: Dose of compound causing a neurological deficit in 50% of mice after ip administration; 79-125. Format: functional. The method, boiled down:
as §2

For data set [12], the system named is Rattus norvegicus. The data set can be described thus: Compound was evaluated for anticonvulsant activity by maximal electroshock assay(MES) in rat after po administration; 34-83. In kind it is functional. The method, boiled down: (§6)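 Male Simonsen Sprague-Dawley-derived rats, 80-110 g, groups of 8-10, dosed with compound or aqueous vehicle; pretreatment 15 min after ip or 30 min after oral dosing. Transcorneal electroshock, 150 mA, 60 Hz, 0.2 s, given after the wire test. ED50 with 95% confidence limits from quantal data by Litchfield-Wilcoxon.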

The test system of data set [13] is Rattus norvegicus. The data set can be described thus: Dose of compound causing a neurological deficit in 50% of rat after ip administration. Format: functional. The method, boiled down:
as §5

Data set [14] concerns Rattus norvegicus. The data set can be described thus: Dose of compound causing a neurological deficit in 50% of rat after po administration. In kind it is functional. The method, boiled down:
as §5

The subject of data set [15] is Mus musculus. The data set can be described thus: Compound was evaluated for anticonvulsant activity by maximal electroshock assay(MES) in mice after ip administration; 14-23. In kind it is functional. The method, boiled down: as §1
Data set [16] deals with Rattus norvegicus. The data set can be described thus: Compound was evaluated for anticonvulsant activity by maximal electroshock assay(MES) in rat after ip administration; 8-23. In kind it is functional. The method, boiled down:
as §6

The subject of data set [17] is Mus musculus. The data set can be described thus: Compound was evaluated for anticonvulsant activity by maximal electroshock assay(MES) in mice after po administration; 55-103. Format: functional. The method, boiled down:
as §4

Data set [18] concerns Mus musculus. The data set can be described thus: Dose causing a neurological deficit in 50% of mice after ip administration. In kind it is functional. The method, boiled down: as §2
Data set [19] deals with Mus musculus. In words: Compound was evaluated for anticonvulsant activity by maximal electroshock assay(MES) in mice after ip administration; 20-28. In kind it is functional. The method, boiled down:
as §1

Data set [20] in a line: Lethal dose was measured in mice after ip administration. Format: toxicity, organism-based. As to conditions: mouse, in vivo. The method, boiled down:
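Male Simonsen ICR-derived mice (16-24 g), groups of three, given compound ip in increasing doses within a behavioral screen. Deaths counted on day 5, and LD50 estimated from 5-day survival. Quantal data analysed by the Litchfield-Wilcoxon method.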

The subject of data set [21] is Mus musculus. The data set can be described thus: Compound was evaluated for anticonvulsant activity by maximal electroshock assay(MES) in mice after po administration; 69-90. Format: functional. The method, boiled down:
as §4

The test system of data set [22] is Mus musculus. The data set can be described thus: Compound was evaluated for anticonvulsant activity by maximal electroshock assay(MES) in mice after ip administration; 13-43. Format: functional. The method, boiled down: as §1
The subject of data set [23] is Mus musculus. The data set can be described thus: Compound was evaluated for anticonvulsant activity by maximal electroshock assay(MES) in mice after ip administration; 13-19. In kind it is functional. The method, boiled down: as §1
The subject of data set [24] is Mus musculus. In words: Dose of compound causing a neurological deficit in 50% of mice after ip administration; 25-30. Format: functional. The method, boiled down:
as §2

In data set [25] the test system is Mus musculus. In words: Compound was evaluated for anticonvulsant activity by maximal electroshock assay(MES) in mice after ip administration; 8-17. Format: functional. The method, boiled down: as §1
The test system of data set [26] is Mus musculus. In words: Dose of compound causing a neurological deficit in 50% of mice after ip administration; 45-89. Format: functional. The method, boiled down:
as §2

Data set [27] deals with Mus musculus. The data set can be described thus: Compound was evaluated for anticonvulsant activity by maximal electroshock assay(MES) in mice after ip administration; 8-13. In kind it is functional. The method, boiled down:
as §1

Data set [28] concerns Mus musculus. The data set can be described thus: Dose of compound causing a neurological deficit in 50% of mice after ip administration; 16 to > 100. Format: functional. The method, boiled down:
as §2

Data set [29] relates to Mus musculus. In words: Compound was evaluated for anticonvulsant activity by maximal electroshock assay(MES) in mice after po administration; 41-77. In kind it is functional. The method, boiled down: as §4
The subject of data set [30] is Mus musculus. In words: Dose of compound causing a neurological deficit in 50% of mice after ip administration; 16-49. In kind it is functional. The method, boiled down:
as §2

Bounds are passed on as bounds.

For orientation: ED50 means the midpoint of the dose-response relation. A lower ED50 goes with an effect at a small dose. As a reminder, the LD50 is the dose expected to kill half of the subjects tested. Read a high LD50 as a less toxic substance.

`CCOC(Cn1ccnc1)c1ccc2ccccc2c1` (centres undefined) yielded an ED50 in the data set on Mus musculus [1] of 11 mg/kg. Further, in the data set with Mus musculus [2], the ND50 came out at 27 mg/kg. The PI in the data set with Mus musculus [3] came to 2.5.

For the molecule `Br.CCc1ccc2cccc(C(=O)Cn3ccnc3)c2c1`, the ED50 in the data set with Mus musculus [4] amounted to 40 mg/kg; in the data set with Mus musculus [5], 13 mg/kg; in the data set with Rattus norvegicus [8], 3.1 mg/kg. The results for the ND50 in the data set on Mus musculus [6], in the data set with Mus musculus [7] and with Rattus norvegicus [9] were 65 mg/kg, greater than 100 mg/kg and 53 mg/kg, respectively. Moreover, the PI in the data set with Mus musculus [10] was greater than 2.5.

Regarding `Cl.O=C(OC(Cn1ccnc1)c1ccc2ccccc2c1)c1ccccc1` (centres undefined), the ND50 in the data set on Mus musculus [11] was 99 mg/kg; in the data set on Rattus norvegicus [13] it was greater than 100 mg/kg; with Rattus norvegicus [14] it was greater than 100 mg/kg. The 50% effective dose (ED50) with Rattus norvegicus [12] was determined as 53 mg/kg; with Mus musculus [15], 19 mg/kg; in the data set on Rattus norvegicus [16], 14 mg/kg. Also, in the data set on Mus musculus [3], the PI was determined as 5.2.

For `Cc1ccc2cc(C(=O)Cn3ccnc3)ccc2c1.Cl`, the ED50 in the data set on Mus musculus [17] turned out to be 76 mg/kg; in the data set on Mus musculus [19], 24 mg/kg. In addition, the ND50 was greater than 100 mg/kg with Mus musculus [18] and greater than 150 mg/kg in the data set with Mus musculus [7]. Besides, the LD50 in [20] is greater than 100 mg/kg. For the same molecule, the results for the PI in the data set on Mus musculus [10] and with Mus musculus [3] were greater than 2 and greater than 4.3, respectively.

Turning to `Cc1cc2ccc(C(=O)Cn3ccnc3)cc2cc1C.Cl`, the ED50 was determined as 78 mg/kg in the data set with Mus musculus [21] and 25 mg/kg in the data set on Mus musculus [22]. Also, the ND50 with Mus musculus [18] and in the data set with Mus musculus [7] was greater than 100 mg/kg each time. In addition, the PI in the data set with Mus musculus [10] was greater than 1.3; in the data set on Mus musculus [3], greater than 4.

`CCCCOC(Cn1ccnc1)c1cccc2ccccc12` (centres undefined) had an ED50 in the data set on Mus musculus [23] of 16 mg/kg. The ND50 in the data set on Mus musculus [24] was 27 mg/kg. Besides, the PI with Mus musculus [3] was 1.7.

In the data set with Mus musculus [25], `Cl.OC(CCn1ccnc1)c1ccc2ccccc2c1` (centres undefined) showed a median effective dose (ED50) of 13 mg/kg. Also, in the data set with Mus musculus [26], the ND50 was 64 mg/kg. Moreover, in the data set with Mus musculus [3], the PI stood at 4.9.

`COC(CCn1ccnc1)c1ccc2ccccc2c1.O=S(=O)(O)O` (centres undefined) returned an ED50 in the data set on Mus musculus [27] of 11 mg/kg. The ND50 with Mus musculus [28] is greater than 39 mg/kg. The same molecule showed a PI in the data set on Mus musculus [3] of 3.5.

Regarding `Cl.c1ccc2cc(C3(Cn4ccnc4)OCCCO3)ccc2c1`, the ED50 in the data set with Mus musculus [29] stood at 57 mg/kg. The ND50 with Mus musculus [30] was 30 mg/kg; in the data set on Mus musculus [7] it was greater than 100 mg/kg. Also, the PI in the data set on Mus musculus [10] is greater than 1.7; in the data set on Mus musculus [3], 1.8.

The values above are taken from ChEMBL document CHEMBL1121883, “1-(Naphthylalkyl)-1H-imidazole derivatives, a new class of anticonvulsant agents” (J Med Chem, 1981).
